ChEMBL document CHEMBL1255446, “Combinations of mutations in the connection domain of human immunodeficiency virus type 1 reverse transcriptase: assessing the impact on nucleoside and nonnucleoside reverse transcriptase inhibitor resistance” (2010)

Legend:
Type in all cases: functional
[1] = test system: Human immunodeficiency virus 1; assay: Antiviral activity against HIV1 with RT connection domain G190A/N348Ib mutant transfected in HEK293 cells assessed as inhibition of viral replication relative to HIV1 NL4-3
Outline: (§1)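 Single-replication-cycle (PhenoSense) assay. Site-directed mutant RT pseudoviruses were made by cotransfecting 293 cells with RTV plasmid plus an amphotropic MLV Env plasmid, harvested at 48 h, and used to infect fresh 293 cells. Serial drug dilutions were added before infection. Luciferase was read ~72 h post-infection, % inhibition was computed, and EC50 was taken from the curves. Values are fold change versus NL4-3 reference run in the same experiment.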

[2] = test system: Human immunodeficiency virus 1; assay: Antiviral activity against HIV1 with RT connection domain G190A/T369I mutant transfected in HEK293 cells assessed as inhibition of viral replication relative to HIV1 NL4-3; outline: as §1
[3] = test system: Human immunodeficiency virus 1; assay: Antiviral activity against HIV1 with RT connection domain G190A/T369I/N348I mutant transfected in HEK293 cells assessed as inhibition of viral replication relative to HIV1 NL4-3; outline: as §1
[4] = test system: Human immunodeficiency virus 1; assay: Antiviral activity against HIV1 with RT connection domain G190S mutant transfected in HEK293 cells assessed as inhibition of viral replication relative to HIV1 NL4-3; outline: as §1
[5] = test system: Human immunodeficiency virus 1; assay: Antiviral activity against HIV1 with RT connection domain G190S/N348I mutant transfected in HEK293 cells assessed as inhibition of viral replication relative to HIV1 NL4-3; outline: as §1
[6] = test system: Human immunodeficiency virus 1; assay: Antiviral activity against HIV1 with RT connection domain G190S/T369I mutant transfected in HEK293 cells assessed as inhibition of viral replication relative to HIV1 NL4-3; outline: as §1
[7] = test system: Human immunodeficiency virus 1; assay: Antiviral activity against HIV1 with RT connection domain G190S/T369I/N348I mutant transfected in HEK293 cells assessed as inhibition of viral replication relative to HIV1 NL4-3; outline: as §1
[8] = test system: Human immunodeficiency virus 1; assay: Antiviral activity against HIV1 with RT connection domain L100I mutant transfected in HEK293 cells assessed as inhibition of viral replication relative to HIV1 NL4-3; outline: as §1
[9] = test system: Human immunodeficiency virus 1; assay: Antiviral activity against HIV1 with RT connection domain L100I/N348I mutant transfected in HEK293 cells assessed as inhibition of viral replication relative to HIV1 NL4-3; outline: as §1
[10] = test system: Human immunodeficiency virus 1; assay: Antiviral activity against HIV1 with RT connection domain L100I/T369I mutant transfected in HEK293 cells assessed as inhibition of viral replication relative to HIV1 NL4-3; outline: as §1
[11] = test system: Human immunodeficiency virus 1; assay: Antiviral activity against HIV1 with RT connection domain L100I/T369I/N348I mutant transfected in HEK293 cells assessed as inhibition of viral replication relative to HIV1 NL4-3; outline: as §1
[12] = test system: Human immunodeficiency virus 1; assay: Antiviral activity against HIV1 with RT connection domain T369I mutant transfected in HEK293 cells assessed as inhibition of viral replication relative to HIV1 NL4-3; outline: as §1
[13] = test system: Human immunodeficiency virus 1; assay: Antiviral activity against HIV1 with RT connection domain T369V mutant transfected in HEK293 cells assessed as inhibition of viral replication relative to HIV1 NL4-3; outline: as §1
[14] = test system: Human immunodeficiency virus 1; assay: Antiviral activity against HIV1 with RT connection domain N348I mutant transfected in HEK293 cells assessed as inhibition of viral replication relative to HIV1 NL4-3; outline: as §1
[15] = test system: Human immunodeficiency virus 1; assay: Antiviral activity against HIV1 with RT connection domain T369I/N348I mutant transfected in HEK293 cells assessed as inhibition of viral replication relative to HIV1 NL4-3; outline: as §1
[16] = test system: Human immunodeficiency virus 1; assay: Antiviral activity against HIV1 with RT connection domain K103N mutant transfected in HEK293 cells assessed as inhibition of viral replication relative to HIV1 NL4-3; outline: as §1
[17] = test system: Human immunodeficiency virus 1; assay: Antiviral activity against HIV1 with RT connection domain K103N/N348I mutant transfected in HEK293 cells assessed as inhibition of viral replication relative to HIV1 NL4-3; outline: as §1
[18] = test system: Human immunodeficiency virus 1; assay: Antiviral activity against HIV1 with RT connection domain K103N/T369I mutant transfected in HEK293 cells assessed as inhibition of viral replication relative to HIV1 NL4-3; outline: as §1
[19] = test system: Human immunodeficiency virus 1; assay: Antiviral activity against HIV1 with RT connection domain K103N/T369I/N348I mutant transfected in HEK293 cells assessed as inhibition of viral replication relative to HIV1 NL4-3; outline: as §1
[20] = test system: Human immunodeficiency virus 1; assay: Antiviral activity against HIV1 with RT connection domain Y181C mutant transfected in HEK293 cells assessed as inhibition of viral replication relative to HIV1 NL4-3; outline: as §1
[21] = test system: Human immunodeficiency virus 1; assay: Antiviral activity against HIV1 with RT connection domain Y181C/N348I mutant transfected in HEK293 cells assessed as inhibition of viral replication relative to HIV1 NL4-3; outline: as §1
[22] = test system: Human immunodeficiency virus 1; assay: Antiviral activity against HIV1 with RT connection domain Y181C/T369I mutant transfected in HEK293 cells assessed as inhibition of viral replication relative to HIV1 NL4-3; outline: as §1
[23] = test system: Human immunodeficiency virus 1; assay: Antiviral activity against HIV1 with RT connection domain Y181C/T369I/N348I mutant transfected in HEK293 cells assessed as inhibition of viral replication relative to HIV1 NL4-3; outline: as §1
[24] = test system: Human immunodeficiency virus 1; assay: Antiviral activity against HIV1 with RT connection domain G190A mutant transfected in HEK293 cells assessed as inhibition of viral replication relative to HIV1 NL4-3; outline: as §1

SMILES | fold change (FC) [1] | fold change (FC) [2] | fold change (FC) [3] | fold change (FC) [4] | fold change (FC) [5] | fold change (FC) [6] | fold change (FC) [7] | fold change (FC) [8] | fold change (FC) [9] | fold change (FC) [10] | fold change (FC) [11] | fold change (FC) [12] | fold change (FC) [13] | fold change (FC) [14] | fold change (FC) [15] | fold change (FC) [16] | fold change (FC) [17] | fold change (FC) [18] | fold change (FC) [19] | fold change (FC) [20] | other results
O=C1Nc2ccc(Cl)cc2[C@@](C#CC2CC2)(C(F)(F)F)O1 [EFAVIRENZ] | 26 | 33.7 | >700 | 63 | >700 | >700 | >700 | 9 | 16 | 13.6 | 137.7 | 2.4 | 3.1 | 1.9 | 8.1 | 21.3 | 115 | 164.1 | >700 | 1.7 | fold change (FC) [21]: 3.2; fold change (FC) [22]: 4; fold change (FC) [23]: 17; fold change (FC) [24]: 5.2
Cc1cn([C@H]2C[C@H](N=[N+]=[N-])[C@@H](CO)O2)c(=O)[nH]c1=O [ZIDOVUDINE] | 2 | 1.7 | 4.2 | 0.8 | 1.7 | 0.7 | 5.8 | 0.1 | 0.3 | 0.2 | 0.5 | 2.7 | 2.1 | 2.4 | 5.4 | 1.1 | 2.6 | 2.3 | 7.9 | 0.3 | fold change (FC) [21]: 0.7; fold change (FC) [22]: 0.9; fold change (FC) [23]: 2.2; fold change (FC) [24]: 1.1
CC(C)Nc1cccnc1N1CCN(C(=O)c2cc3cc(NS(C)(=O)=O)ccc3[nH]2)CC1 [DELAVIRDINE] | 1.1 | 1.2 | 5.9 | 0.3 | 0.9 | 0.6 | 6.9 | 34 | 90.7 | 49.7 | >250 | 5.2 | 5.5 | 3.4 | 29.8 | 75.7 | >250 | >250 | >250 | 44.7 | fold change (FC) [21]: >250; fold change (FC) [22]: >250; fold change (FC) [23]: >250; fold change (FC) [24]: 0.3
Cc1ccnc2c1NC(=O)c1cccnc1N2C1CC1 [NEVIRAPINE] | >400 | >400 | >400 | 145 | >400 | >400 | >400 | 2.1 | 5.3 | 4.8 | 56.3 | 8.4 | 9.2 | 4.1 | 58.6 | 81 | >400 | >400 | >400 | 317 | fold change (FC) [21]: >400; fold change (FC) [22]: >400; fold change (FC) [23]: >400; fold change (FC) [24]: 127.7
